In ChEMBL document CHEMBL1833940, “Discovery of 3-(2,6-dichloro-3,5-dimethoxy-phenyl)-1-{6-[4-(4-ethyl-piperazin-1-yl)-phenylamino]-pyrimidin-4-yl}-1-methyl-urea (NVP-BGJ398), a potent and selective inhibitor of the fibroblast growth factor receptor family of receptor tyrosine kinase” (J Med Chem, 2011):
Calls of active or inactive are those of the source. No cut-off for these calls is given here.

Legend:
[1] = biological target: Non-receptor tyrosine-protein kinase TYK2 (Homo sapiens, UniProt P29597); assay: Inhibition of recombinant TYK2
Method in brief: (§1)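 Purified recombinant kinases were tested under optimized conditions with peptide substrates. ATP was set at each kinase's Km. Phosphorylation was read out by microfluidic mobility shift, and IC50 values were determined.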

Ephrin type-B receptor 4 = Ephrin type-B receptor 4 (Homo sapiens, UniProt P54760); assay: Inhibition of recombinant EPHB4
Method in brief: (§2)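 Purified recombinant kinases under optimized conditions, with peptide substrates and ATP at each kinase's Km. Phosphorylation was read out by microfluidic mobility shift, and IC50 values were obtained.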

[2] = biological target: Tyrosine-protein kinase Yes (Homo sapiens, UniProt P07947); assay: Inhibition of recombinant YES kinase
Method in brief: (§3)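 Purified recombinant kinases under optimized conditions with peptide substrates. ATP was set at each kinase's Km. Phosphorylation was read by microfluidic mobility-shift separation of substrate and product; IC50 determined.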

[3] = biological target: Mitogen-activated protein kinase 1 (Homo sapiens, UniProt P28482); assay: Inhibition of recombinant ERK2; method in brief: as §3
[4] = biological target: Serine/threonine-protein kinase PAK 2 (Homo sapiens, UniProt Q13177); assay: Inhibition of recombinant PAK2; method in brief: as §3
[5] = biological target: Tyrosine-protein kinase Mer (Homo sapiens, UniProt Q12866); assay: Inhibition of recombinant MER; method in brief: as §2
Rattus norvegicus [6] = assay: Inhibition of FGFR autophosphorylation in RT112 tumour bearing nude Rowett rat assessed as decrease in pMAPK concentration at 8.51 mg/kg, po administered as a single dose after 16 hrs by Western blot analysis; assay type: functional, organism-based; set-up: dose 8.51 mg/kg
Method in brief: (§4)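 RT112 subcutaneous xenografts in female nude Rowett rats (n = 4). Single oral gavage of the monophosphate salt at 4.25 or 8.51 mg/kg (free base equivalents) in acetic acid–acetate buffer pH 4.6/PEG300 (1:1). Tumors were collected at time points up to 24 h, frozen, homogenized and lysed. Western blots probed pFRS2(Tyr196) and pMAPK, with total FRS2, total MAPK or β-tubulin as loading controls.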

[7] = biological target: Hepatocyte growth factor receptor (Homo sapiens, UniProt P08581); assay: Inhibition of recombinant MET; method in brief: as §1
[8] = Inhibition of recombinant S6K
Method in brief: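 Purified recombinant kinases with peptide substrates and ATP at each kinase's Km. Read-out was microfluidic mobility shift.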

Rattus norvegicus [9] = assay: Inhibition of FGFR autophosphorylation in RT112 tumor bearing nude rowett rat assessed as decrease in pMAPK concentration at 4.25 to 8.51 mg/kg, po administered as a single dose after 24 hrs by Western blot analysis; assay type: functional, organism-based; method in brief: as §4
[10] = Tmax in tumor of RT112/luc1 cells implanted athymic nude mouse at 20 mg/kg, po by LC/MS/MS analysis; assay type: ADME, organism-based, Neoplasm; set-up: dose 20 mg/kg, route oral
Method in brief: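 Female athymic nude mice carrying subcutaneous RT112/luc1 tumors (ca. 300–400 mm3). Dosing was 5 mg/kg iv by tail vein in NMP/PEG200 (1:9) or 20 mg/kg by oral gavage as a suspension in PEG300/D5W (2:1). Groups (n = 4) were sacrificed from 0.083 to 24 h. Plasma and tumor were measured by LC-MS/MS (LOQ 5 ng/mL, 10 ng/g). Noncompartmental analysis used the linear trapezoidal AUC; F was calculated from dose-normalized AUC.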

Tumour [11] = assay: Cmax in tumor of RT112/luc1 cells implanted athymic nude mouse at 5 mg/kg, iv by LC/MS/MS analysis; assay type: ADME, organism-based, Neoplasm; set-up: dose 5 mg/kg, route intravenous; conditions: in vivo
Method in brief: (§5)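 Female athymic nude mice carried subcutaneous RT112/luc1 tumors (5×10^6 cells, 50% Matrigel; about 300–400 mm3). Dosing was either 5 mg/kg iv by tail vein in NMP/PEG200 (1:9) or 20 mg/kg oral suspension in PEG300/D5W (2:1). Groups of mice (n = 4) were sacrificed at 0.083–24 h. Plasma and tumor levels were measured by LC-MS/MS (LOQ 5 ng/mL, 10 ng/g).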

[12] = biological target: ALK tyrosine kinase receptor (Homo sapiens, UniProt Q9UM73); assay: Inhibition of recombinant ALK; method in brief: as §2
[13] = biological target: Glycogen synthase kinase-3 beta (Homo sapiens, UniProt P49841); assay: Inhibition of recombinant GSK3-beta; method in brief: as §3
Tumour [14] = assay: Cmax in tumor of RT112/luc1 cells implanted athymic nude mouse at 20 mg/kg, po by LC/MS/MS analysis; assay type: ADME, organism-based, Neoplasm; set-up: dose 20 mg/kg, route oral; conditions: in vivo; method in brief: as §5
Tumour [15] = assay: Drug uptake in tumour of nude Rowett rat bearing human RT112 cells at 4.25 mg/kg, po administered as a single dose after 24 hrs by LC-MS/MS analysis; assay type: ADME, organism-based, Neoplasm, RT-112; set-up: dose 4.25 mg/kg, route oral; conditions: in vivo
Method in brief: (§6)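 Nude Rowett rats bearing subcutaneous RT112 tumors (n = 4) received a single gavage of monophosphate salt at 4.25 or 8.51 mg/kg free base in acetate buffer pH 4.6/PEG300. Tumors were collected at intervals after dosing, frozen and homogenized in an equal volume of ice-cold PBS. Compound levels were measured by LC-MS/MS (LOQ 3 ng/mL).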

[16] = Cmax in Wistar rat at 10 mg/kg, po by LC-MS/MS analysis; assay type: ADME, organism-based; set-up: dose 10 mg/kg, route oral; conditions: in vivo
Method in brief: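 Female Wistar rats received either an iv femoral-vein dose of 5 mg/kg in NMP/PEG200 (1:9) or an oral dose of monophosphate salt at 10 mg/kg (free base) in acetate buffer pH 4.6/PEG300. Plasma was sampled by sublingual bleeding at 0.083–24 h (n = 4 staggered, or n = 3–4 serial). Plasma levels were measured by LC-MS/MS (LOQ 10 ng/mL).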

[17] = biological target: Serine/threonine-protein kinase PLK1 (Homo sapiens, UniProt P53350); assay: Inhibition of recombinant PLK1; method in brief: as §3
Tumour [18] = assay: Drug uptake in tumour of nude Rowett rat bearing human RT112 cells at 8.51 mg/kg, po administered as a single dose after 24 hrs by LC-MS/MS analysis; assay type: ADME, organism-based, Neoplasm, RT-112; set-up: dose 8.51 mg/kg, route oral; conditions: in vivo; method in brief: as §6
[19] = Half life in tumor of RT112/luc1 cells implanted athymic nude mouse at 20 mg/kg, po by LC/MS/MS analysis; assay type: ADME, organism-based, Neoplasm; set-up: dose 20 mg/kg, route oral; method in brief: as §5
[20] = biological target: Tyrosine-protein kinase Lyn (Homo sapiens, UniProt P07948); assay: Inhibition of recombinant LYN kinase; method in brief: as §2
[21] = biological target: Mitogen-activated protein kinase 12 (Homo sapiens, UniProt P53778); assay: Inhibition of recombinant p38-gamma; method in brief: as §3
[22] = biological target: RAC-alpha serine/threonine-protein kinase (Homo sapiens, UniProt P31749); assay: Inhibition of recombinant PKBalpha; method in brief: as §3
[23] = biological target: Cyclin-dependent kinase 2 (Homo sapiens, UniProt P24941); assay: Inhibition of recombinant CDK2; method in brief: as §2
Cytochrome P450 2D6 = Cytochrome P450 2D6 (Homo sapiens, UniProt P10635); assay: Inhibition of CYP2D6 using AMMC as substrate; assay type: ADME
Method in brief: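 Human CYP450 inhibition was measured with isoform-specific fluorogenic probe substrates: CEC for 1A2 and 2C19, MFC for 2C9, AMMC for 2D6. Incubation was at 37 °C with an NADPH-regenerating system in 384-well format. Metabolite was quantified by fluorescence, and IC50 was obtained by curve fitting.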

[24] = Tmax in Wistar rat at 10 mg/kg, po by LC-MS/MS analysis; assay type: ADME, organism-based; set-up: dose 10 mg/kg, route oral; conditions: in vivo
Method in brief: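 Female Wistar rats received 5 mg/kg iv into the femoral vein in NMP/PEG200 (1:9), or the monophosphate salt orally at 10 mg/kg (free base) in acetate buffer pH 4.6/PEG300. Serial sublingual plasma samples were taken from 0.083 to 24 h.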

Serine/threonine-protein kinase PLK1, sequence (P53350 whole entry): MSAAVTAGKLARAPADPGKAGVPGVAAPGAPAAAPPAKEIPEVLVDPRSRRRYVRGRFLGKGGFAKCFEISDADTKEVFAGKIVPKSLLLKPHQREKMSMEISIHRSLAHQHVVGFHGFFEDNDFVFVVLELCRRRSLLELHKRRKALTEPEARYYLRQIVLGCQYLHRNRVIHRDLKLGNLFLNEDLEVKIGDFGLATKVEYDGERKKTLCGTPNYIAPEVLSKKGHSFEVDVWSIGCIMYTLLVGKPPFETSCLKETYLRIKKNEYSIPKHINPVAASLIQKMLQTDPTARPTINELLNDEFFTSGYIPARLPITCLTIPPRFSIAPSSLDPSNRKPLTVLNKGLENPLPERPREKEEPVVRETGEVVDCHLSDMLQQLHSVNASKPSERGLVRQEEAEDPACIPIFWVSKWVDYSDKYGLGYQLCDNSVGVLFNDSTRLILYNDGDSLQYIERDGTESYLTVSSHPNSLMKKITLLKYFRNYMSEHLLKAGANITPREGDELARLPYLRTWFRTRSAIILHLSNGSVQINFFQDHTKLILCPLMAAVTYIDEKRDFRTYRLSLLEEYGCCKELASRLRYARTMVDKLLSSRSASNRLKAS
Ephrin type-B receptor 4, sequence (P54760 whole entry): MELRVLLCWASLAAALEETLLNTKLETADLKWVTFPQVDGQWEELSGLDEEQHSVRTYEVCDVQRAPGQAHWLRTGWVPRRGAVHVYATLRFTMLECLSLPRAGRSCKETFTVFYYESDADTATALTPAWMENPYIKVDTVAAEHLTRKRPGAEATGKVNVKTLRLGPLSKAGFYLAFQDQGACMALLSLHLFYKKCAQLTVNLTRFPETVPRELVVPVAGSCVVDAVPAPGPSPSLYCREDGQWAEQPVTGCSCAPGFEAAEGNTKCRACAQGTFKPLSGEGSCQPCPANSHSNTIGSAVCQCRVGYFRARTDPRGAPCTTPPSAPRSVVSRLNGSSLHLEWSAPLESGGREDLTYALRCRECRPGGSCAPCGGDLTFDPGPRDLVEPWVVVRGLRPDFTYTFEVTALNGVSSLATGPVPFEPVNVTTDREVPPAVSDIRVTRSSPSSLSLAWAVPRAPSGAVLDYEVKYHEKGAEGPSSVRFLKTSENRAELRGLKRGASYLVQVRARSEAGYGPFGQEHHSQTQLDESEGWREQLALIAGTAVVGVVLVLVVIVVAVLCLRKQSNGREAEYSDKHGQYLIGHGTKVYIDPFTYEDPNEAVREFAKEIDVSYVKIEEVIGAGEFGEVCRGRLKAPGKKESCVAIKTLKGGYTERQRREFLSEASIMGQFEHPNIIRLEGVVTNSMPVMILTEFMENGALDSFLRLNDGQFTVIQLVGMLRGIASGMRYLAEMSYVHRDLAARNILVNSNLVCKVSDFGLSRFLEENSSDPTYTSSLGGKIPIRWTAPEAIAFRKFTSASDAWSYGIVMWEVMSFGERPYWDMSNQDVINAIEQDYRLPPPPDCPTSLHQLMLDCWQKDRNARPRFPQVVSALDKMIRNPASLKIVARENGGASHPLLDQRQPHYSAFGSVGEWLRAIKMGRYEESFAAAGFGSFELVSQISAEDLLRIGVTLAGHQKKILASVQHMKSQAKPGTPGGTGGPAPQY
Cytochrome P450 2D6, sequence (P10635 whole entry, canonical isoform): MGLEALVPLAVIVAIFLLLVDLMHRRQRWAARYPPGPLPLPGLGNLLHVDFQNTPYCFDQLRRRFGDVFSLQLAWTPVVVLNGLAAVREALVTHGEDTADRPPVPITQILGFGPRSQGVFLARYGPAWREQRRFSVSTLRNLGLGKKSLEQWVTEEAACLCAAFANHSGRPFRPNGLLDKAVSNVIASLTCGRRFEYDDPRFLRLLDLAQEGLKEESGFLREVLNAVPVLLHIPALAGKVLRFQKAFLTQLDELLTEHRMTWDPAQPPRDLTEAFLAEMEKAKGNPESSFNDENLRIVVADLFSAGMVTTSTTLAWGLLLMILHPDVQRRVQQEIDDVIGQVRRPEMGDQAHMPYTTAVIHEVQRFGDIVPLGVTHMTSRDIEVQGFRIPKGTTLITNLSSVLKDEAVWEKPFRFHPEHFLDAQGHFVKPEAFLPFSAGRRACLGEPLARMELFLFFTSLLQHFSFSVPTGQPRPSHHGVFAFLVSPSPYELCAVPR
Tyrosine-protein kinase Lyn, sequence (P07948 whole entry): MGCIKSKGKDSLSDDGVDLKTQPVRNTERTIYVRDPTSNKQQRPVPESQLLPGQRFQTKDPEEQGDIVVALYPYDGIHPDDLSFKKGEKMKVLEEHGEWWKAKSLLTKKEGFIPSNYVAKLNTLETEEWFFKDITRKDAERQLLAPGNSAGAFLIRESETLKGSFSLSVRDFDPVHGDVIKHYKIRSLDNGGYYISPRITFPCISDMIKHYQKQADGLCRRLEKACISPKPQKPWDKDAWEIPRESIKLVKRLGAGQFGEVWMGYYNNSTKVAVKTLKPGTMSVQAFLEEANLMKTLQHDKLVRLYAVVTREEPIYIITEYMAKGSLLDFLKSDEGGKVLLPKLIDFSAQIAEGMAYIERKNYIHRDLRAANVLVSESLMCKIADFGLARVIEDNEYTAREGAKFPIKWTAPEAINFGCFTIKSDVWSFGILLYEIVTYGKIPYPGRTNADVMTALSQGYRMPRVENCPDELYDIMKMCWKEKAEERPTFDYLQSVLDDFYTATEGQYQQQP
RAC-alpha serine/threonine-protein kinase, sequence (P31749 whole entry): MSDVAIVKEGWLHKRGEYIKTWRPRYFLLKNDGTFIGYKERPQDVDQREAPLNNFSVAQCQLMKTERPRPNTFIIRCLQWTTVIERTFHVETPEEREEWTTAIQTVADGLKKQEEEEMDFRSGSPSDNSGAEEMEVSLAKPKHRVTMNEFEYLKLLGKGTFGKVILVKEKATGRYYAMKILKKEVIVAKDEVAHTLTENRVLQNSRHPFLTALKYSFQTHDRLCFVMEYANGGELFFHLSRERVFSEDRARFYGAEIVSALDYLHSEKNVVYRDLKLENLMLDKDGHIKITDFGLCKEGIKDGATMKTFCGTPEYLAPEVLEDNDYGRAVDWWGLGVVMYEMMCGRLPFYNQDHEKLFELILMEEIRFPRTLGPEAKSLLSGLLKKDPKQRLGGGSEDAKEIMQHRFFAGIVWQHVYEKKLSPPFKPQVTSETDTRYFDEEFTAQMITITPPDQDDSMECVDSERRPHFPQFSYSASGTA
Serine/threonine-protein kinase PAK 2, sequence (Q13177 whole entry): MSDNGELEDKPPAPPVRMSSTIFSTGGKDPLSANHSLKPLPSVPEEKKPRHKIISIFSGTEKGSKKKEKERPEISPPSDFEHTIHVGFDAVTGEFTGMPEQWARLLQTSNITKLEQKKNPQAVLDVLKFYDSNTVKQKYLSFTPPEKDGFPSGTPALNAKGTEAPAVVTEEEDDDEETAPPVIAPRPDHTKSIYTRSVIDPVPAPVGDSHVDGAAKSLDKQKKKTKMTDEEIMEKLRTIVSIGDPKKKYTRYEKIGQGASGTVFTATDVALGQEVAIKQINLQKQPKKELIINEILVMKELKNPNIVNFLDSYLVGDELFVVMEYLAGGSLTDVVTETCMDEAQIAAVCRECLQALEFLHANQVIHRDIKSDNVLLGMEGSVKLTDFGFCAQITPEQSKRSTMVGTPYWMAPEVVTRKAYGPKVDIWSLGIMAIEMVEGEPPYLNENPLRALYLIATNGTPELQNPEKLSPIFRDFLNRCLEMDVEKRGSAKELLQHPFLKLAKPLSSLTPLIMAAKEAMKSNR
Mitogen-activated protein kinase 12, sequence (P53778 whole entry): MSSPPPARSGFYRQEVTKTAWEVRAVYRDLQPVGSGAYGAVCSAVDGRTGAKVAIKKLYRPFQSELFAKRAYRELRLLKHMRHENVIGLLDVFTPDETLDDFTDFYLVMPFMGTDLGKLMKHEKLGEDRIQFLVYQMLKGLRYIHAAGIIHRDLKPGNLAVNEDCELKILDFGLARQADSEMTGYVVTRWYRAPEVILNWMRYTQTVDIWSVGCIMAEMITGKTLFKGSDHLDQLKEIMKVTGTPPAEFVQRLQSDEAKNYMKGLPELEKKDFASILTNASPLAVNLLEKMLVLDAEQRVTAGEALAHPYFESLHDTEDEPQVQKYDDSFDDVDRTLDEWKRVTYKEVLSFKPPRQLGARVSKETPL
Tyrosine-protein kinase Yes, sequence (P07947 whole entry): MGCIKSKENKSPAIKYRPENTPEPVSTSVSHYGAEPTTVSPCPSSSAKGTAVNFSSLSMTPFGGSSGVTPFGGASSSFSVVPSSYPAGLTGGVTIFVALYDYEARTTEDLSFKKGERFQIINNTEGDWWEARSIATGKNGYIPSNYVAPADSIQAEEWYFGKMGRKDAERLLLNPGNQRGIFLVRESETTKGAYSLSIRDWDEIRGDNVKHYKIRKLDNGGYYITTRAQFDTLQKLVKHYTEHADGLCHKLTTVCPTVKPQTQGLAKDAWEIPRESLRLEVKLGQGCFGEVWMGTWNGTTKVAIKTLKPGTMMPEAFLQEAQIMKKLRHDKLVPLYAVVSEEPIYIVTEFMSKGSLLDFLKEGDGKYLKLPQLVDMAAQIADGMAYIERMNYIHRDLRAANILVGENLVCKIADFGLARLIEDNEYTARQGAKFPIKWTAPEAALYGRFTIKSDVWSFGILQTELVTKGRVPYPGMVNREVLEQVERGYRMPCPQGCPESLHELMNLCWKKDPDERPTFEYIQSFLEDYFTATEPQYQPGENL
Glycogen synthase kinase-3 beta, sequence (P49841 whole entry): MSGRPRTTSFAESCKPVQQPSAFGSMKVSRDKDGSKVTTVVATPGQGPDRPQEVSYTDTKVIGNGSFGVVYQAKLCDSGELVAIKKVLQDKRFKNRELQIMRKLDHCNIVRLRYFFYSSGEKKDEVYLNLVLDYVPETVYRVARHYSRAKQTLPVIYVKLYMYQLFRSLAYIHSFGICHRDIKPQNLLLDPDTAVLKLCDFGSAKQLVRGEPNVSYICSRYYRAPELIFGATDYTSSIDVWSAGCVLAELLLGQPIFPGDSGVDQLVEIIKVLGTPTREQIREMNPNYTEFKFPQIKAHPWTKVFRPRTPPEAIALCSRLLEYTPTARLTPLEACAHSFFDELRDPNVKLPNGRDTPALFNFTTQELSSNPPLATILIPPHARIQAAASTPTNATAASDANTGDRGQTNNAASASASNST

CCN1CCN(c2ccc(Nc3cc(N(C)C(=O)Nc4c(Cl)c(OC)cc(OC)c4Cl)ncn3)cc2)CC1.O=P(O)(O)O [INFIGRATINIB PHOSPHATE]
IC50 [1]: > 10 µM | IC50 (Ephrin type-B receptor 4): > 10 µM | IC50 [2]: 1.1 µM | IC50 [3]: > 10 µM | IC50 [4]: > 10 µM | IC50 [5]: > 10 µM | inhibition (Rattus norvegicus [6]): Active | IC50 [7]: > 10 µM | IC50 [8]: > 10 µM | inhibition (Rattus norvegicus [9]): inactive | Tmax [10]: 8 h | Cmax (Tumour [11]): 1.68 nmol/g | IC50 [12]: > 10 µM | IC50 [13]: > 10 µM | Cmax (Tumour [14]): 1.63 nmol/g | Drug uptake (Tumour [15]): 0.12 nmol/g | Cmax [16]: 260 nM | IC50 [17]: > 10 µM | Drug uptake (Tumour [18]): 0.32 nmol/g | half-life [19]: 13 h | IC50 [20]: 0.3 µM | IC50 [21]: > 10 µM | IC50 [22]: > 10 µM | IC50 [23]: > 10 µM | IC50 (Cytochrome P450 2D6): > 10 µM | Tmax [24]: 4 h
